Paper PMC7340475 (Drug Design, Development and Therapy, 2020)
Where two headings read alike, the source gives them in different places. One block for each compound: values may come before it.

What was measured:
CHO cells = conditions: cited from earlier work
α2C-AR = target: T1, α2C-AR (Homo sapiens, UniProt P18825); test: Saturation binding assay of the radioligand; conditions: read-out: KD α2C-AR
T1 sequence (P18825 1-462): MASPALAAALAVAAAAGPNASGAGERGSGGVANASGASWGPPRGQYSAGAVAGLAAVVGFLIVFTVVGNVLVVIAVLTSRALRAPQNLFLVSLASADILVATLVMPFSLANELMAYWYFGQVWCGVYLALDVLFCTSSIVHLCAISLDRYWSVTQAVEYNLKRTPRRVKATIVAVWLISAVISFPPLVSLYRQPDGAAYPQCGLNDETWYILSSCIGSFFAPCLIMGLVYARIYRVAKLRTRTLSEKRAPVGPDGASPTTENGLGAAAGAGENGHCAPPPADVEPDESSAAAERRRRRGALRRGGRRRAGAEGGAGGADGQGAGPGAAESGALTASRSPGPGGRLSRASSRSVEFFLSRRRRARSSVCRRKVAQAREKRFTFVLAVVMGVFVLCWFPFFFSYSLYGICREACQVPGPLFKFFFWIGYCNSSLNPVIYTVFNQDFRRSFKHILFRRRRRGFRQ
Outline: (§1)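 Saturation binding used membranes from COS-7 cells transiently expressing each human α2-AR subtype. Membranes were incubated 1 h at room temperature with 0.1–10 nM [125I]-PIC in 50 mM Tris-HCl/120 mM sucrose. […] Reactions were stopped with PBS and filtered through GF/B. Radioactivity was counted and KD came from nonlinear regression.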

α2A-AR [1] = target: T2, α2A-AR (Homo sapiens, UniProt P08913); test: Saturation binding assay of the radioligand; conditions: read-out: KD α2A-AR
T2 sequence (P08913 1-465): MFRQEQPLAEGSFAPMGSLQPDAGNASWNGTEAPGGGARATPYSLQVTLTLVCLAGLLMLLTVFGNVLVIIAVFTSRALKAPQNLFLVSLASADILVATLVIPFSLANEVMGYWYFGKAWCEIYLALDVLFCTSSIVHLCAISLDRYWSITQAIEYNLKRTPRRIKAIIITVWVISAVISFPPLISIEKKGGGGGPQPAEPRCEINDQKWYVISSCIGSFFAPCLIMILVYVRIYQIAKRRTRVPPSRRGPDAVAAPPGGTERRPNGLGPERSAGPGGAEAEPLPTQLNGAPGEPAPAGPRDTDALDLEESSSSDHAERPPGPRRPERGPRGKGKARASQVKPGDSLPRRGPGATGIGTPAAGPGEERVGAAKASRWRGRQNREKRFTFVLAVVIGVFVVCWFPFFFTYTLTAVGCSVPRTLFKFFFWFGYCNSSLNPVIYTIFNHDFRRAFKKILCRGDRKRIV
Outline: as §1

α2A-AR [2] = target: T2, α2A-AR; test: cAMP-Glo assay, forskolin induced cAMP accumulation in transfected COS-7 cells; format: cell-based

Structure (SMILES): CNC[C@H](O)c1ccc(O)c(O)c1 [epinephrine]
effect on cAMP production (CHO cells; from 10^−7 to 10^−6 M): increase | effect on cAMP production (CHO cells; from 10^−9 to 10^−8 M): inhibition

Structure (SMILES): Clc1cc(I)cc(Cl)c1NC1=NCCN1 [[^125I]-PIC, [^125I]-paraiodoclonidine]
Kd (α2C-AR): 802 ± 53 pM | Kd (α2A-AR [1]): 209 ± 60 pM

effect on cAMP production (α2A-AR [2]; higher concentrations (10^−3-10^−7M)): stimulated the expression of cAMP | effect on cAMP production (α2A-AR [2]; lower concentrations (10^−10-10^−8M)): inhibited the production of cAMP
Structure (SMILES): NC[C@H](O)c1ccc(O)c(O)c1 [norepinephrine]

effect on the production of cAMP, compound alone (α2A-AR [2]; forskolin, no norepinephrine): did not have any effect
Structure (SMILES): Cc1ccc(N(CC2=NCCN2)c2cccc(O)c2)cc1 [phentolamine]
